The target of data set [1] is T1, Sodium- and chloride-dependent glycine transporter 1 (Rattus norvegicus) (UniProt P28572).
T1 sequence (whole entry): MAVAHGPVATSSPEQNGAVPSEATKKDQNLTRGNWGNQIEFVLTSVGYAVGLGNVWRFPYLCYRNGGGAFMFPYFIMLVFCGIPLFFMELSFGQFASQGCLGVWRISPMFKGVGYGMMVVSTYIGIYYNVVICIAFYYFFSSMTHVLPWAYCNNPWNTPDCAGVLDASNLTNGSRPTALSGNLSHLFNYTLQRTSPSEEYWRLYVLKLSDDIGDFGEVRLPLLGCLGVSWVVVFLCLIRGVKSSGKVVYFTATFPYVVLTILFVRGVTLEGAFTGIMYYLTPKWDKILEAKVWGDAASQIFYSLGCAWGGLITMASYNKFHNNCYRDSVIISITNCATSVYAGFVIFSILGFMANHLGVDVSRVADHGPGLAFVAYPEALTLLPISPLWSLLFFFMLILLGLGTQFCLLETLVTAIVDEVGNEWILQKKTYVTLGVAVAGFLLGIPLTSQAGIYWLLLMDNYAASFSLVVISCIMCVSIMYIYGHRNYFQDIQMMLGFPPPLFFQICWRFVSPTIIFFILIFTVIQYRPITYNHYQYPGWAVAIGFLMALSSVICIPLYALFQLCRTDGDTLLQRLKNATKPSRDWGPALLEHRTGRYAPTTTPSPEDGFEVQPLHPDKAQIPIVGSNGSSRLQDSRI
The experiment in a line: Binding affinity to GlyT1 in rat brain midbrain at 0.03 to 0.04 nM preincubated for 20 mins in binding buffer before compound addition measured after 30 mins by autoradiography in presence of GlyT1 inhibitor N-Me-SSR504734 relative to control. The conditions noted are these: tested as the 125I-labelled form. Type of data set: tissue-based.

Data set [2] concerns the target T1, Sodium- and chloride-dependent glycine transporter 1 (Rattus norvegicus). Description: Binding affinity to GlyT1 in rat brain corpus callosum at 0.03 to 0.04 nM preincubated for 20 mins in binding buffer before compound addition measured after 30 mins by autoradiography in presence of 0.01 mM GlyT2 inhibitor ORG25543 relative to control. The settings on record: tested as the 125I-labelled form. It counts as tissue-based. A digest of the protocol: (§1)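 Rat brain sagittal sections (20 µm) preincubated 20 min at 25 °C in Tris-HCl buffer pH 7.5 (NaCl, KCl, MgCl2, CaCl2), then 30 min at 25 °C with [125I] tracer (100 kBq, 0.03–0.04 nM) plus competitor (10 µM; glycine 1 or 10 mM). Cold washes, imaging plate 3 days, ROI PSL minus background per mm². % control from ≥triplicate slices, three rats.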

Data set [3] has the same target. Description: Binding affinity to GlyT1 in rat brain midbrain at 0.03 to 0.04 nM preincubated for 20 mins in binding buffer before compound addition measured after 30 mins by autoradiography in presence of 0.01 mM GlyT2 inhibitor ORG25543 relative to control. Type of data set: tissue-based. The settings on record: tested as the 125I-labelled form. A digest of the protocol: as §1

The target is the same in data set [4]. The experiment in a line: Binding affinity to GlyT1 in rat brain cerebellum at 0.03 to 0.04 nM preincubated for 20 mins in binding buffer before compound addition measured after 30 mins by autoradiography in presence of 0.01 mM NMDA receptor glycine site antagonist L-701,324 relative to control. It counts as tissue-based. The conditions noted are these: tested as the 125I-labelled form. The procedure, abridged: as §1

The target is the same in data set [5]. Description: Binding affinity to GlyT1 in rat brain striatum at 0.03 to 0.04 nM preincubated for 20 mins in binding buffer before compound addition measured after 30 mins by autoradiography in presence of 0.01 mM GlyT1 inhibitor SSR504734 relative to control. Type of data set: tissue-based. The settings on record: tested as the 125I-labelled form.
Data set [6] relates to Mus musculus. Description: In vivo binding affinity to GlyT1 in ddY mouse brain thalamus at 33.3 kBq, iv after 60 mins in presence of SSR504734 2 mg/kg, iv administered 15 mins prior to compound administration relative to control. Type of data set: functional, organism-based. The conditions noted are these: tested as the 125I-labelled form. Also on record: dose 2 mg/kg.
In data set [7] the target is T1, Sodium- and chloride-dependent glycine transporter 1 (Rattus norvegicus). The experiment in a line: Binding affinity to GlyT1 in rat brain thalamus at 0.03 to 0.04 nM preincubated for 20 mins in binding buffer before compound addition measured after 30 mins by autoradiography in presence of 0.01 mM GlyT1 inhibitor HPCP relative to control. Type of data set: tissue-based. The conditions noted are these: tested as the 125I-labelled form.

The target is the same in data set [8]. The experiment in a line: Binding affinity to GlyT1 in rat brain corpus callosum at 0.03 to 0.04 nM preincubated for 20 mins in binding buffer before compound addition measured after 30 mins by autoradiography in presence of 0.01 mM GlyT1 inhibitor SSR504734 relative to control. It counts as tissue-based. The conditions noted are these: tested as the 125I-labelled form. A digest of the protocol: as §1

Data set [9] has the same target. The experiment in a line: Binding affinity to GlyT1 in rat brain cerebral cortex at 0.03 to 0.04 nM preincubated for 20 mins in binding buffer before compound addition measured after 30 mins by autoradiography in presence of GlyT1 inhibitor N-Me-SSR504734 relative to control. It counts as tissue-based. The conditions noted are these: tested as the 125I-labelled form. The procedure, abridged: as §1

Data set [10] has the same target. The experiment in a line: Binding affinity to GlyT1 in rat brain hippocampus at 0.03 to 0.04 nM preincubated for 20 mins in binding buffer before compound addition measured after 30 mins by autoradiography in presence of 0.01 mM GlyT2 inhibitor ORG25543 relative to control. It counts as tissue-based. The conditions noted are these: tested as the 125I-labelled form. A digest of the protocol: as §1

In data set [11] the test system is Mus musculus. The experiment in a line: In vivo binding affinity to GlyT1 in ddY mouse brain cerebellum at 33.3 kBq, iv after 30 mins in presence of SSR504734 2 mg/kg, iv administered 15 mins prior to compound administration relative to control. Type of data set: functional, organism-based. Details: dose 2 mg/kg. The conditions noted are these: tested as the 125I-labelled form. The procedure, abridged: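 Blocking study in male ddY mice (6 weeks, 30–35 g). The blocker (2 mg/kg in 30% DMSO/saline) was injected i.v. 15 min before about 33.3 kBq [125I]tracer i.v.; mice were killed at 30 or 60 min. Brains were divided into cortex, corpus callosum, hippocampus, thalamus, midbrain, medulla and cerebellum, weighed and gamma-counted as % dose/g. Values are mean ± SD, n = 5–6, compared to control by Kruskal–Wallis with Dunn's post-test.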

Data set [12] deals with T1, Sodium- and chloride-dependent glycine transporter 1 (Rattus norvegicus). Description: Binding affinity to GlyT1 in rat brain medullary region at 0.03 to 0.04 nM preincubated for 20 mins in binding buffer before compound addition measured after 30 mins by autoradiography in presence of GlyT1 inhibitor N-Me-SSR504734 relative to control. It counts as tissue-based. The conditions noted are these: tested as the 125I-labelled form. A digest of the protocol:
as §1

The test system of data set [13] is Stomach. The experiment in a line: Drug uptake in ddY mouse stomach at 11.1 kBq, iv after 60 min by gamma counting. Type of data set: ADME, organism-based. The settings on record: in vivo, 1 h. A digest of the protocol:
(§2)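 Male ddY mice (6 weeks, 30–35 g) were given about 11.1 kBq of [125I]tracer in 0.1 mL i.v. via the tail vein. At each time point the animals were killed and organs dissected, weighed and gamma-counted. Uptake is expressed as % injected dose per gram of tissue, mean ± SD, n = 5–6.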

For data set [14], the system named is Stomach. The experiment in a line: Drug uptake in ddY mouse stomach at 11.1 kBq, iv after 5 min by gamma counting. It counts as ADME, organism-based. The settings on record: in vivo. The procedure, abridged:
as §2

Data set [15] relates to Mus musculus. The experiment in a line: In vivo binding affinity to GlyT1 in ddY mouse brain medullary region at 33.3 kBq, iv after 60 mins in presence of N-Me-SSR504734 2 mg/kg, iv administered 15 mins prior to compound administration relative to control. It counts as functional, Medulla of organ.
For data set [16], the system named is Liver. The experiment in a line: Drug uptake in ddY mouse liver at 11.1 kBq, iv after 5 min by gamma counting. Type of data set: ADME, organism-based. The conditions noted are these: in vivo. The procedure, abridged: as §2

Calls of active or inactive are those of the source. The calls are words filed in the database; no cut-off is given here.

`CN1CCCC[C@H]1[C@@H](NC(=O)c1cccc(C(F)(F)F)c1I)c1ccccc1`: the Activity in data set [1] came out at 25.3%; in data set [2], 98.2%; in [3] it was 115%; in data set [4], 87.1%; in data set [5] it was 50.2%; in data set [7], 22.5%. Further, the Activity in data set [8] was 21.8%; in data set [9] it was 37.5%; in [10], 105%; in data set [12], 20.6%. Moreover, the outcome in [6] and in data set [11] was inactive.

As to `CN1CCCC[C@H]1[C@@H](NC(=O)c1cccc(C(F)(F)F)c1[125I])c1ccccc1`, the Drug uptake in data set [13] turned out to be 8.26 % ID/g; in [14], 3.3 % ID/g; in data set [16] it was 9.25 % ID/g. For the same compound, the Activity in [15] stood at 47%.

These data come from ChEMBL document CHEMBL1938298, “Synthesis and characterization of [¹²⁵I]2-iodo N-[(S)-{(S)-1-methylpiperidin-2-yl}(phenyl)methyl]3-trifluoromethyl-benzamide as novel imaging probe for glycine transporter 1” (Bioorg Med Chem, 2011).
